Experimental findings from ChEMBL document CHEMBL1240344, “Phage-encoded combinatorial chemical libraries based on bicyclic peptides” (Nat Chem Biol, 2009) are described below.

Active and inactive are the calls of the source. The rule behind the calls is not given here. Starred links: 1 amine or outer side, 2 acyl side, 3 side chain; linkers in the order of their positions; H or OH if unused. Positions of bridges follow the written chain, without caps; N, C: chain ends. Residues, ends and D or L forms follow the SMILES beside them. TBMB = c1c(C[*:1])cc(C[*:3])cc1C[*:2]

Series [1] deals with Angiotensin-converting enzyme 2 (Homo sapiens, UniProt Q9BYF1). The series can be described thus: Binding affinity to angiotensin converting enzyme 2.
Chain of Angiotensin-converting enzyme 2 (Q9BYF1 whole entry): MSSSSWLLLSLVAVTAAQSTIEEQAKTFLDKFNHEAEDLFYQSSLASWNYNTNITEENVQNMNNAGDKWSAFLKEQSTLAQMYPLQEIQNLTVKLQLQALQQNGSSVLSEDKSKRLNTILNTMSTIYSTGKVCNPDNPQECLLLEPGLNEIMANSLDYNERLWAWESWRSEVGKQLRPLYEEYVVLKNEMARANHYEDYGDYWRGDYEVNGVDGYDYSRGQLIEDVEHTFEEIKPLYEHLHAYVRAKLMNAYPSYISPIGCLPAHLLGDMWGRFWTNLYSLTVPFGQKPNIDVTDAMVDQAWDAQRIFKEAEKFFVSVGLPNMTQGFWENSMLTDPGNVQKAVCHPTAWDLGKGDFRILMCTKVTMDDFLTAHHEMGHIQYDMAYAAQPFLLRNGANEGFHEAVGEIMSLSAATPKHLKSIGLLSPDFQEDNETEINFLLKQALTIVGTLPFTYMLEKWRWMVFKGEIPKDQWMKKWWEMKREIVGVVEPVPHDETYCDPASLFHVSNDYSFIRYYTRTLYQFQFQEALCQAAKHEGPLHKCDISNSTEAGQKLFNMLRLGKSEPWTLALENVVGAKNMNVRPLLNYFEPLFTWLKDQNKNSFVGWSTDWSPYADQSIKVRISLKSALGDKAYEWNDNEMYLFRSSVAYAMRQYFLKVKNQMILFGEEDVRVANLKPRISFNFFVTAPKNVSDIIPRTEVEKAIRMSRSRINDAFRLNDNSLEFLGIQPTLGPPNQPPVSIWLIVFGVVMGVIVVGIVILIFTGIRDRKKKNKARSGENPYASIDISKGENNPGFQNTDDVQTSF
The nature of series [2]: Chemical stability of compound assessed as drug cleavage in presence of plasma kallikrein after 24 hrs at 37 degC by mass spectrometric analysis. Format: physicochemical. To be noted: read-out: Activity. Summed up:
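The peptide was incubated with human plasma kallikrein. Cleavage was detected by mass spectrometry as an 18 Da mass gain, and the cleaved fraction was estimated.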

The nature of series [3]: Chemical stability assessed as compound cleavage in presence of Aeromonas proteolytica by mass spectrometric analysis. Format: physicochemical. Summed up:
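The kallikrein-cleaved peptide was incubated with leucyl aminopeptidase from Aeromonas proteolytica. The products were analysed by mass spectrometry to locate the cleavage site.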

The target in a further series is Plasma kallikrein (Homo sapiens, UniProt P03952). The experiment in a line: Inhibition of kallikrein-mediated intrinsic coagulation pathway in human plasma assessed as reduction in factor 12a generation at 160 nM by colorimetric assay. The series is classed as cell-free. Summed up: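 Human plasma was triggered with kaolin to start the intrinsic pathway. Factor XIIa activity was then read with a colorimetric substrate.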
Chain of Plasma kallikrein (P03952 20-390 limits assumed): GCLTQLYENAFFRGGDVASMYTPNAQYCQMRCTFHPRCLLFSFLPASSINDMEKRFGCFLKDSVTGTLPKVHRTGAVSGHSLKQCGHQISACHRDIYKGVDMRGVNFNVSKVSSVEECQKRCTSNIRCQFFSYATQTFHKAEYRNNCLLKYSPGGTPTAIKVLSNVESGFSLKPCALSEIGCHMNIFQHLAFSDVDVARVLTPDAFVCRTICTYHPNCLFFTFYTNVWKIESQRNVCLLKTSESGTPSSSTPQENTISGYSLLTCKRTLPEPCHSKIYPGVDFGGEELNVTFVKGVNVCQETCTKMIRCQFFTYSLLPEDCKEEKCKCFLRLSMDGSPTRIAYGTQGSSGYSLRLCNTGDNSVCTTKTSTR
Chain of Plasma kallikrein (P03952 391-638 limits assumed): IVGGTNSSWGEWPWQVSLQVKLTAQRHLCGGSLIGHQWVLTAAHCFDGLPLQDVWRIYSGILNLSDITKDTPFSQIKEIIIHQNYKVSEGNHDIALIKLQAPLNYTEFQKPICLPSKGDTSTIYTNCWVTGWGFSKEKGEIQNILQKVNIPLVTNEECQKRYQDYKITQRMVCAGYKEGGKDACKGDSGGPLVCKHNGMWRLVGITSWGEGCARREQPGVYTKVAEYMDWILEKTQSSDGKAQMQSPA

The nature of series [4]: Binding affinity to chymotrypsin.
In series [5] the target is T1, Deoxyribonuclease-2-alpha (Homo sapiens, UniProt O00115).
T1 sequence (O00115 whole entry): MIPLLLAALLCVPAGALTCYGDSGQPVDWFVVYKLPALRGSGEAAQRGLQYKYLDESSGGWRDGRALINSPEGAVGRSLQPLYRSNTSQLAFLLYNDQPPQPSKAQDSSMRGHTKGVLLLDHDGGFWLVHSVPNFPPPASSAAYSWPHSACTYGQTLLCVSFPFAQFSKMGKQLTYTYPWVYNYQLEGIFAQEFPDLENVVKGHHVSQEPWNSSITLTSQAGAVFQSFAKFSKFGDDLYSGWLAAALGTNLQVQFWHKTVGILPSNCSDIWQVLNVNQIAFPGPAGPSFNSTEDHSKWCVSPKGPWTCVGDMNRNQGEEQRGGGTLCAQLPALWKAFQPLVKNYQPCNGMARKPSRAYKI
The series can be described thus: Binding affinity to Dnase 2.

Series [6] deals with T2, Prostate-specific antigen (Homo sapiens, UniProt P07288).
T2 sequence (P07288 whole entry): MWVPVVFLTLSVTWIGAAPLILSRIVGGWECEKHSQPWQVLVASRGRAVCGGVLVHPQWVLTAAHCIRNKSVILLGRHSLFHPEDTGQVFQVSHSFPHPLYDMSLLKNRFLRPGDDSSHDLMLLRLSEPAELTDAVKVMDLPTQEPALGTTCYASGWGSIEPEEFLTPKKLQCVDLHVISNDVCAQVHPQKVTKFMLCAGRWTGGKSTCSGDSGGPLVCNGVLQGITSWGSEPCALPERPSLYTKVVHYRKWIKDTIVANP
The experiment in a line: Binding affinity to prostate specific antigen.

The nature of series [7]: Binding affinity to beta-lactamase.
In series [8] the target is Coagulation factor VII/tissue factor (Homo sapiens, UniProt P08709). The series can be described thus: Binding affinity to tissue factor/factor 7a. Format: protein-complex assay.
Chain of Coagulation factor VII/tissue factor (P08709 61-212 limits assumed): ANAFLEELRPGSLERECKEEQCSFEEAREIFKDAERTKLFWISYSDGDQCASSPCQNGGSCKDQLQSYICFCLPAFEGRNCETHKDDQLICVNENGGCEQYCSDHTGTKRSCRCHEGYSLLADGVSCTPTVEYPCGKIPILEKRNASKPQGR
Chain of Coagulation factor VII/tissue factor (P08709 213-466 limits assumed): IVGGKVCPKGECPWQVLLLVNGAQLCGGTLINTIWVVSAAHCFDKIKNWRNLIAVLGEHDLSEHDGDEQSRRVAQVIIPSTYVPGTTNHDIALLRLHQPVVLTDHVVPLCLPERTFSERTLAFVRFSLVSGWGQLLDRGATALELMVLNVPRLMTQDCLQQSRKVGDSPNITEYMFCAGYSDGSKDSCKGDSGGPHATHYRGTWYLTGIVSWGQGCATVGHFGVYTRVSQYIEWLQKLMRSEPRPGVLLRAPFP
Chain of Coagulation factor VII/tissue factor (P13726 33-295 partner limits assumed): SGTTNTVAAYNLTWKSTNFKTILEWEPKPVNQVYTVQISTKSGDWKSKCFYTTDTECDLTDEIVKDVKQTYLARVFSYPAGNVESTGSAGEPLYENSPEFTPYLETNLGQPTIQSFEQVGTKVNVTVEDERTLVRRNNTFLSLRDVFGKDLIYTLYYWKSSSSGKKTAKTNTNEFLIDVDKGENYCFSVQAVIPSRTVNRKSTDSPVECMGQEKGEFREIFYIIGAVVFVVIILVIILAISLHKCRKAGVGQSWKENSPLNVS
For series [9], the target named is Receptor tyrosine-protein kinase erbB-2 (Homo sapiens, UniProt P04626). The experiment in a line: Binding affinity to ErbB-2.
Chain of Receptor tyrosine-protein kinase erbB-2 (P04626 whole entry): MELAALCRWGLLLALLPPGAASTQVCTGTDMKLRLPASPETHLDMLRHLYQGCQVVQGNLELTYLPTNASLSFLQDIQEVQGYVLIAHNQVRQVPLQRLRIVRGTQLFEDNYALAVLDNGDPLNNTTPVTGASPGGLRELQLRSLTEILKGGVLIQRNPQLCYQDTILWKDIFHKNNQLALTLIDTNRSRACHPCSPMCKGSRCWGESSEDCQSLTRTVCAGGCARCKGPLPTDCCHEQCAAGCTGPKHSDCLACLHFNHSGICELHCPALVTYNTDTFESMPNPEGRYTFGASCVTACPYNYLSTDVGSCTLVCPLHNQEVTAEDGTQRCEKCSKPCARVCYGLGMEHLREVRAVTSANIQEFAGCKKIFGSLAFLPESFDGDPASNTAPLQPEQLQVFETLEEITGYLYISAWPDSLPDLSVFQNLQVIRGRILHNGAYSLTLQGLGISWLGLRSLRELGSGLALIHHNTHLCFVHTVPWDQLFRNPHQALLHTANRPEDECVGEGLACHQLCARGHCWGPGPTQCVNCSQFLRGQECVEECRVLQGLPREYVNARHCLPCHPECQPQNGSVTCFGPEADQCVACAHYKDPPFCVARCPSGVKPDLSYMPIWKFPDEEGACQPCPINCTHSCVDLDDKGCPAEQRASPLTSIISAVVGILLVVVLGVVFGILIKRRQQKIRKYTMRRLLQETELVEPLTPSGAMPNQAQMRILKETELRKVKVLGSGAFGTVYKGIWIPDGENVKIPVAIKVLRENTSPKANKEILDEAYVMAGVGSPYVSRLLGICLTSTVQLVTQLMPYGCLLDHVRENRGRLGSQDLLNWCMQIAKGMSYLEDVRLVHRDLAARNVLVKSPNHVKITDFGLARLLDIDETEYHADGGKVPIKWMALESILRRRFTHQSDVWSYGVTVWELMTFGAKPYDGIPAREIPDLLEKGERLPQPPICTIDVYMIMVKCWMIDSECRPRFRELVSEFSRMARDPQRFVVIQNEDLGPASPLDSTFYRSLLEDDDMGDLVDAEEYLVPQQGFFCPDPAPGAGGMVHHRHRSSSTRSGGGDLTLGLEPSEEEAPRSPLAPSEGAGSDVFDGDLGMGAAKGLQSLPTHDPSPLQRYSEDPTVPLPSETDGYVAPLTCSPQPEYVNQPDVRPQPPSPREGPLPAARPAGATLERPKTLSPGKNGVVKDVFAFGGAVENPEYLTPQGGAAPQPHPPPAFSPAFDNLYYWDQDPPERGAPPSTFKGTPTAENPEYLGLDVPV
The next series deals with T3, Kallikrein-2 (Homo sapiens, UniProt P20151).
T3 sequence (P20151 whole entry): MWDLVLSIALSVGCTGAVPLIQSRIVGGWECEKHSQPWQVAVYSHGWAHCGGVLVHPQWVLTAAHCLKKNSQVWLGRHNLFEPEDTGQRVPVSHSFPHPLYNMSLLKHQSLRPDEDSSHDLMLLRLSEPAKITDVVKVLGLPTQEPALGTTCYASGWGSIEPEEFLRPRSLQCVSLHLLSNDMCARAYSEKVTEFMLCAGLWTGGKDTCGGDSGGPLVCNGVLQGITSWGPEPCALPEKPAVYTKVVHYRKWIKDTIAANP
The series can be described thus: Binding affinity to human kallikrein 2.

A short description of series [10]: Binding affinity to urease.

For `CC(C)C[C@H](NC(=O)[C@@H]1CCCN1C(=O)[C@H](CO)NC(=O)[C@H](CS)NC(=O)[C@H](Cc1cnc[nH]1)NC(=O)[C@H](CO)NC(=O)[C@H](Cc1ccc(O)cc1)NC(=O)[C@@H](CC(=O)O)NC(=O)CN)C(=O)N[C@@H](CCCNC(=N)N)C(=O)N[C@@H](Cc1ccc(O)cc1)C(=O)N[C@@H](Cc1ccc(O)cc1)C(=O)N1CCC[C@H]1C(=O)N[C@@H](Cc1c[nH]c2ccccc12)C(=O)N[C@@H](Cc1c[nH]c2ccccc12)C(=O)N[C@@H](CCCCN)C(=O)N[C@@H](CS)C(=O)N[C@H](C(=O)N[C@@H](Cc1ccc(O)cc1)C(=O)N1CCC[C@H]1C(=O)N[C@@H](CC(=O)O)C(=O)N1CCC[C@H]1C(=O)O)[C@@H](C)O`, the affinity in series [1] corresponds to a Ki of 2.8 nM. That is a single-digit nanomolar value. Consider `CC(C)C[C@@H]1NC(=O)[C@H](C)NC(=O)[C@H](CCC(=O)O)NC(=O)[C@H](CC(=O)O)NC(=O)[C@H](C)NC(=O)[C@@H]2CCCN2C(=O)[C@@H]2CSCc3cc(cc(c3)CSC[C@@H](C(=O)NCC(N)=O)NC1=O)CSC[C@H](NC(=O)[C@H](C)N)C(=O)N[C@@H](CO)C(=O)N[C@@H](CC(=O)O)C(=O)N[C@@H](CCCNC(=N)N)C(=O)N[C@@H](Cc1ccccc1)C(=O)N[C@@H](CCCNC(=N)N)C(=O)N[C@@H](CC(N)=O)C(=O)N2` (H-ACSDRFRNCPADEALCG-NH2; linker 2-9-16 via TBMB), for which, in [2], the metabolised at 24 h came to 90%. Further, the Stability entry in series [3] was “Unstable”. Also, the inhibition entry on Plasma kallikrein is “Active”. In the case of `N=C(N)NCCC[C@H](NC(=O)[C@H](CS)NC(=O)[C@H](CCCNC(=N)N)NC(=O)[C@H](Cc1c[nH]c2ccccc12)NC(=O)[C@H](CO)NC(=O)[C@H](Cc1ccccc1)NC(=O)[C@H](CS)NC(=O)[C@@H](N)CS)C(=O)N[C@@H](CS)C(=O)O` (H-CCFSWRCRC-OH), in [4], the Ki was found to be 1000 nM. `CC(C)C[C@H](NC(=O)[C@H](Cc1ccccc1)NC(=O)[C@H](Cc1c[nH]c2ccccc12)NC(=O)[C@H](CCC(N)=O)NC(=O)[C@H](CC(C)C)NC(=O)[C@H](CC(C)C)NC(=O)[C@H](CCCN=C(N)N)NC(=O)[C@H](CC(C)C)NC(=O)[C@@H](N)CS)C(=O)N[C@@H](Cc1c[nH]c2ccccc12)C(=O)N[C@@H](C)C(=O)N[C@@H](CS)C(=O)O` (H-CLRLLQWFLWAC-OH) yielded an inhibition constant Ki in [5] of 200 nM. `CC[C@H](C)[C@H](NC(=O)[C@H](CS)NC(=O)[C@H](Cc1ccc(O)cc1)NC(=O)[C@H](C)NC(=O)[C@@H](NC(=O)[C@@H](N)CS)C(C)C)C(=O)N[C@@H](CCC(=O)O)C(=O)N[C@@H](Cc1cnc[nH]1)C(=O)N[C@@H](Cc1cnc[nH]1)C(=O)N[C@@H](CS)C(=O)N[C@@H](Cc1c[nH]c2ccccc12)C(=O)N[C@H](C(=O)N[C@@H](CS)C(=O)O)[C@@H](C)O` (H-CVAYCIEHHCWTC-OH): in [6], the affinity, expressed as Kd, was 2900 nM. For `CC(C)[C@H](NC(=O)[C@@H](N)CS)C(=O)N[C@@H](Cc1cnc[nH]1)C(=O)N[C@@H](CO)C(=O)N1CCC[C@H]1C(=O)N[C@@H](CC(N)=O)C(=O)N[C@@H](CCCNC(=N)N)C(=O)N[C@@H](CCC(=O)O)C(=O)N[C@@H](CS)C(=O)O` (H-CVHSPNREC-OH), the half-inhibitory concentration (IC50) in series [7] came out at 9000 nM. This lies in the single-digit micromolar range. Turning to `CC(C)C[C@H](NC(=O)[C@@H](NC(=O)[C@H](CCC(=O)O)NC(=O)[C@H](Cc1c[nH]c2ccccc12)NC(=O)[C@H](CCC(=O)O)NC(=O)[C@@H](N)CCC(=O)O)C(C)C)C(=O)N[C@@H](CS)C(=O)N[C@@H](Cc1c[nH]c2ccccc12)C(=O)N[C@H](C(=O)N[C@@H](Cc1c[nH]c2ccccc12)C(=O)N[C@@H](CCC(=O)O)C(=O)N[C@H](C(=O)N[C@@H](CS)C(=O)N[C@@H](CCC(=O)O)C(=O)N[C@@H](CCCN=C(N)N)C(=O)O)[C@@H](C)O)[C@@H](C)O` (H-EEWEVLCWTWETCER-OH), the concentration for half-maximal inhibition (IC50) in series [8] came to 1.5 nM. Regarding `CC(C)C[C@H](NC(=O)[C@H](CO)NC(=O)[C@H](Cc1ccc(O)cc1)NC(=O)[C@H](CS)NC(=O)[C@H](CS)NC(=O)[C@@H](N)CCCCN)C(=O)O` (H-KCCYSL-OH), in series [9], the affinity, expressed as Ki, was 30000 nM.

As to H-SRFKVWWAAF-OH, the IC50 at Kallikrein-2 came out at 3400 nM. H-YDFYWW-OH displayed a half-maximal inhibitory concentration (IC50) in series [10] of 30000 nM.
